Measurements published in ChEMBL document CHEMBL4732044, “Discovery of a promising agent IQZ23 for the treatment of obesity and related metabolic disorders” (Eur J Med Chem, 2020).
Active and inactive are the calls of the source. The rule behind the calls is not given here.

How the values were obtained:
[1] = MRT(0 to infinity) in Sprague-Dawley rat at 2 mg/kg, iv up to 24 hrs by LC-MS/MS analysis; assay type: ADME, organism-based; settings: in vivo
How it was run: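 Male SD rats (180–220 g, n = 3) received compound in ethanol/saline (5:95), either intravenously at 2 mg/kg or intragastrically at 5 mg/kg. Plasma was sampled at 0, 0.5, 1, 2, 4, 8, 12 and 24 h. Concentrations were measured by LC-MS/MS, and PK parameters were calculated from the concentration–time data.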

[2] = test system: Mus musculus; assay: Antiobesity activity in high fat diet-induced obese C57BL/6J mouse model assessed as decrease in TG level at 20 mg/kg, ip administered for every other days for 6 weeks by Oil-red O staining based assay; assay type: functional, organism-based
How it was run: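 Male C57BL/6J mice on HFC diet, dosed 20 mg/kg i.p. every other day for 6 weeks. Tissues fixed in 4% formaldehyde, paraffin-embedded, cut into 4 µm sections and stained with H&E or Oil-red O. Six random fields per sample scored blind.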

[3] = test system: 3T3-L1; assay: Activation of AMPK pathway in mouse 3T3-L1 cells assessed as increase in TFAM mRNA expression at 0.3 to 1 uM after 24 hrs by RT-qPCR analysis; assay type: cell-based; settings: filed as activator, dose 0.3-1 µM
[4] = test system: Mus musculus; assay: Antiobesity activity in high fat diet-induced obese C57BL/6J mouse model assessed as decrease in body weight at 20 mg/kg, ip administered for every other days for 6 weeks; assay type: functional, organism-based
How it was run: (§1)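 Male C57BL/6J mice (7–8 weeks) fed HFC diet (60% fat, 1% cholesterol) for up to 14 weeks. From week 9, given 20 mg/kg i.p. every other day for 6 weeks in saline with 10% ethanol and 10% castor oil, or vehicle. Body weight and food intake recorded daily. At end, mice fasted 6 h, anesthetized, and blood collected into EDTA. Plasma chemistry run on an auto-analyzer; insulin by ultra-sensitive ELISA.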

[5] = test system: Mus musculus; assay: Antiobesity activity in high fat diet-induced obese C57BL/6J mouse model assessed as cholesterol level at 20 mg/kg, ip administered for every other days for 6 weeks by auto-analyzer method (reference value: 6.2 +/- 0.3 mM); assay type: functional; how it was run: as §1
[6] = test system: 3T3-L1; assay: Inhibition of mouse 3T3-L1 cells adipocyte differentiation assessed as reduction in adipogenic cocktail-induced SREBP-1c protein expression at 0.3 to 1 uM after 24 hrs by Western blot analysis; assay type: functional, cell-based; settings: dose 0.3-1 µM
How it was run: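 3T3-L1 preadipocytes were exposed to adipogenic cocktail with compound (0.3 or 1 µM) and harvested on day 1. Lysates were resolved by SDS-PAGE, immunoblotted (primary antibody overnight at 4 °C, HRP secondary) and quantified by densitometry normalized to actin.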

[7] = test system: Mus musculus; assay: Antiobesity activity in high fat diet-induced obese C57BL/6J mouse model assessed as decrease in AUC of ITT at 20 mg/kg, ip administered for every other days for 6 weeks by ITT method; assay type: functional, organism-based
How it was run: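 Male C57BL/6J mice on HFC diet dosed i.p. For GTT, after 3 weeks of treatment: 6 h fast, then i.p. glucose 2 g/kg. For ITT, after 6 weeks: 6 h fast, then i.p. insulin 0.4 U/mouse. Tail-vein glucose measured at 0, 15, 30, 60 and 120 min; AUC calculated.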

[8] = test system: C2C12; assay: Activation of AMPK pathway in mouse C2C12 cells assessed as increase in glucose uptake at 1 uM after 6 hrs in presence of LY-294002 by 2-NBDG/Hoechst 33342 staining based Confocal microscopic method; assay type: cell-based; settings: filed as activator
How it was run: (§2)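 C2C12 myoblasts kept in DMEM with 10% FBS and 1% penicillin/streptomycin at 37 °C under 5% CO2.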

[9] = test system: Mus musculus; assay: Antiobesity activity in high fat diet-induced obese C57BL/6J mouse model assessed as decrease in calorie intake at 20 mg/kg, ip administered for every other days for 6 weeks; assay type: functional, organism-based; how it was run: as §1
[10] = test system: Mus musculus; assay: Antiobesity activity in high fat diet-induced obese C57BL/6J mouse model assessed as decrease in lean mass at 20 mg/kg, ip administered for every other days for 6 weeks; assay type: functional, organism-based
[11] = test system: 3T3-L1; assay: Activation of AMPK pathway in mouse 3T3-L1 cells assessed as increase in ACSL mRNA expression at 0.3 to 1 uM after 24 hrs by RT-qPCR analysis; assay type: cell-based; settings: filed as activator, dose 0.3-1 µM
[12] = test system: 3T3-L1; assay: Lipid lowering activity in mouse 3T3-L1 cells assessed as reduction in adipogenic cocktail-induced triglyceride levels at 1 uM incubated for 6 days by Oil-red O staining based assay; assay type: functional, cell-based; settings: time 6.0 day
How it was run: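 Differentiating 3T3-L1 cells were treated at 1 µM for 6 days, then washed with PBS and fixed in 4% formaldehyde for 1 h. Cells were stained with 0.3% Oil Red O for 30 min at room temperature in the dark and imaged at ×200.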

[13] = test system: 3T3-L1; assay: Activation of AMPK pathway in adipogenic cocktail-induced mouse 3T3-L1 cells assessed as decrease in ATP level at 1 uM after 24 hrs; assay type: cell-based; settings: filed as activator
How it was run: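 Confluent 3T3-L1 pre-adipocytes exposed to adipogenic cocktail (0.5 mM IBMX, 100 ng/mL dexamethasone, 2 µg/mL insulin) with compound at 0.3 or 1 µM for 24 h. ATP quantified with a commercial luminescent kit and normalized to protein.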

[14] = test system: C2C12; assay: Activation of AMPK pathway in mouse C2C12 cells assessed as increase in glucose uptake at 1 uM after 6 hrs in presence of insulin by 2-NBDG/Hoechst 33342 staining based Confocal microscopic method; assay type: cell-based; settings: filed as activator; how it was run: as §2
[15] = Apparent volume of distribution in Sprague-Dawley rat at 2 mg/kg, iv up to 24 hrs by LC-MS/MS analysis; settings: in vivo, read-out: Vz
[16] = Clearance in Sprague-Dawley rat at 2 mg/kg, iv up to 24 hrs by LC-MS/MS analysis; settings: in vivo
[17] = test system: 3T3-L1; assay: Activation of AMPK pathway in mouse 3T3-L1 cells assessed as increase in NRF2 mRNA expression at 1 uM after 24 hrs by RT-qPCR analysis; assay type: cell-based; settings: filed as activator

Vd [15] [L/kg] | clearance [16] [mL/min/kg] | Compound | MRT inf [1] [h] | Activity [2] | Activity [3] | Activity [4] | Activity [5] [mM] | inhibition [6] | Activity [7] | Activity [8] | Activity [9] | Activity [10] | Activity [11] | Activity [12] | Activity [13] | Activity [14] | Activity [17]
 |  | COc1ccc2[nH]c(-c3nc(NCCCCN4CCCC4)c4ccccc4n3)c(C=O)c2c1 | 5.7 | Active | Active | Active | 4.7 | Active | Active | Active | inactive | Active | Active | Active |  |  | 
33.8 | 125 | CN(C)CCCNc1nc(-c2[nH]c3ccccc3c2C=O)nc2ccccc12 |  |  |  |  |  |  |  |  |  |  |  |  | Active | Active | Active
